Experimental data as given in ChEMBL document CHEMBL2390943, “Synthesis and preliminary evaluation steroidal antiestrogen-geldanamycin conjugates” (Bioorg Med Chem Lett, 2013).

Legend:
[1] = target: T1, Estrogen receptor (Homo sapiens) (UniProt P03372); assay: Relative binding affinity to estrogen receptor-alpha (unknown origin)
T1 sequence (whole entry): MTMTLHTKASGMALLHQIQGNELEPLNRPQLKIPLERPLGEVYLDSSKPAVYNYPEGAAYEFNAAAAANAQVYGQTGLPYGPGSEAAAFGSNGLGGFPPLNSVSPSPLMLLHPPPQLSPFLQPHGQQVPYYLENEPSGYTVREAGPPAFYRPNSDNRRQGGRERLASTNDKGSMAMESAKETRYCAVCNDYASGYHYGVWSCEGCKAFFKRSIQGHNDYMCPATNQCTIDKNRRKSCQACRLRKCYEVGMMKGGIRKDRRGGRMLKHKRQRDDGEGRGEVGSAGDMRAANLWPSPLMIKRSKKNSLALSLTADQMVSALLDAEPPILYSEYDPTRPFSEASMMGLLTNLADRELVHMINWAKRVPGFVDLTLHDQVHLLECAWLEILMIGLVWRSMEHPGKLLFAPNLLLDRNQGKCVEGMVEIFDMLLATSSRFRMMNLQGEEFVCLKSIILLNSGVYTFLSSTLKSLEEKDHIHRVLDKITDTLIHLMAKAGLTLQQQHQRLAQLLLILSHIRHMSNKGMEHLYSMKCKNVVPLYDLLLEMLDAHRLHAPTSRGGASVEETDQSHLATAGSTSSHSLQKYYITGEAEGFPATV

MCF7 [2] = assay: Antiproliferative activity against human MCF7 cells expressing estrogen receptor after 72 hrs; type: functional, cell-based; settings: MCF7, 72 h
Method in brief: (§1)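 Proliferation inhibition was measured in MCF-7 (ER-expressing) and SKBr3 (ER-lacking) human breast cancer cells. IC50 was taken as the concentration giving 50% inhibition.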

SK-BR-3 = assay: Antiproliferative activity against estrogen receptor deficient human SKBR3 cells after 72 hrs; type: functional, cell-based; settings: SK-BR-3, 72 h; method in brief: as §1
MCF7 [3] = assay: Ratio of IC50 for estrogen receptor deficient human […] cells to IC50 for human MCF7 cells expressing estrogen receptor; type: functional

SMILES	RBA [1]	IC50 (MCF7 [2])	IC50 (SK-BR-3)	Ratio IC50 (MCF7 [3])
C#CCN(C)CCOc1ccc([C@H]2C[C@]3(C)[C@@H](O)CC[C@H]3[C@@H]3CCc4cc(O)ccc4[C@H]32)cc1	39%	–	–	–
COC1=C2C[C@@H](C)C[C@H](OC)[C@H](O)[C@@H](C)/C=C(\C)[C@H](OC(N)=O)[C@@H](OC)/C=C\C=C(/C)C(=O)NC(=CC1=O)C2=O [GELDANAMYCIN]	–	0.0098 µM	0.0085 µM	–
CO[C@H]1/C=C\C=C(/C)C(=O)NC2=CC(=O)C(NCc3cn(CCOc4ccc([C@H]5C[C@]6(C)[C@@H](O)CC[C@H]6[C@@H]6CCc7cc(O)ccc7[C@H]65)cc4)nn3)=C(C[C@@H](C)C[C@H](OC)[C@H](O)[C@@H](C)/C=C(\C)[C@@H]1OC(N)=O)C2=O (stereo in doubt)	–	1.15 µM	0.71 µM	–
CO[C@H]1/C=C\C=C(/C)C(=O)NC2=CC(=O)C(NCCOCCOCCOCCc3cn(CN(C)CCOc4ccc([C@H]5C[C@]6(C)[C@@H](O)CC[C@H]6[C@@H]6CCc7cc(O)ccc7[C@H]65)cc4)nn3)=C(C[C@@H](C)C[C@H](OC)[C@H](O)[C@@H](C)/C=C(\C)[C@@H]1OC(N)=O)C2=O (stereo in doubt)	–	0.102 µM	0.041 µM	–
CO[C@H]1/C=C\C=C(/C)C(=O)NC2=CC(=O)C(NCCCCCNC(=O)c3ccc(CC4CCCCc5c(nnn5CCOc5ccc([C@H]6C[C@]7(C)[C@@H](O)CC[C@H]7[C@@H]7CCc8cc(O)ccc8[C@H]76)cc5)C4(F)F)cc3)=C(C[C@@H](C)C[C@H](OC)[C@H](O)[C@@H](C)/C=C(\C)[C@@H]1OC(N)=O)C2=O (stereo in doubt)	–	15.2 µM	–	–
CO[C@@]12[C@H](COC(N)=O)C3=C(C(=O)C(C)=C(NCc4cn(CCOCCOCCOc5ccc([C@H]6C[C@]7(C)[C@@H](O)CC[C@H]7[C@@H]7CCc8cc(O)ccc8[C@H]76)cc5)nn4)C3=O)N1C[C@H]1[C@@H]2N1C (stereo not given in full)	7%	–	–	–
COc1cccc2c1C(=O)c1c(O)c3c(c(O)c1C2=O)C[C@@](O)(/C(CO)=N/NC(=O)c1ccc(OCCOCCOCCOCCOCc2cn(CCOCCOCCOCCN(C)CCOc4ccc([C@H]5C[C@]6(C)[C@@H](O)CC[C@H]6[C@@H]6CCc7cc(O)ccc7[C@H]65)cc4)nn2)cc1)C[C@@H]3O[C@H]1C[C@H](N)[C@H](O)[C@H](C)O1	–	–	–	7
